The source made the active and inactive calls. The calls are words filed in the database; no cut-off is given here.

The source of these data is ChEMBL document CHEMBL3272265, “Interferon inducing activities of derivatives of 1,3-dimethyl-4-(3-dimethylaminopropylamino)-1H-pyrazolo(3,4-b)quinoline and related compounds” (J Med Chem, 1976).

Data set [1] concerns Mus musculus. Nature of the data set: Induction of interferon level in CD-1 mouse serum at 400 mg/kg, po after 18 to 20 hrs by vesicular stomatitis virus plaque reduction assay. It counts as functional, organism-based. Also on record: dose 400 mg/kg. The method, boiled down: (§1)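 Dosing was oral or ip in 15-g female CD-1 mice, at least three per dose level, with compound in sterile distilled water as a solution or suspension. Pooled sera were collected 18–20 hr after dosing. Interferon units/ml were quantified by a plaque reduction assay on mouse L cells with vesicular stomatitis virus challenge, run against an NIAID reference mouse interferon standard.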
Background: Plaque reduction counts the foci of infection that form in a cell layer.

Data set [2] has as its system Mus musculus. In words: Toxicity in CD-1 mouse at 300 mg/kg, ip. The note with it: in vivo. Also on record: dose 300 mg/kg, route intraperitoneal. It counts as organism-based.
In data set [3] the test system is Mus musculus. Nature of the data set: Induction of interferon level in CD-1 mouse serum at 100 mg/kg, ip after 18 to 20 hrs by vesicular stomatitis virus plaque reduction assay. It counts as functional, organism-based. Also on record: dose 100 mg/kg. In short, it runs like this: as §1
Data set [4] deals with Mus musculus. In words: Induction of interferon level in CD-1 mouse serum at 50 mg/kg, ip after 18 to 20 hrs by vesicular stomatitis virus plaque reduction assay. It counts as functional, organism-based. Further details: dose 50 mg/kg. In short, it runs like this: as §1
The species entered for data set [5] is Mus musculus. Nature of the data set: Acute toxicity in CD-1 mouse. It counts as organism-based. The note with it: in vivo.
Data set [6] concerns Mus musculus. In words: Induction of interferon level >= 32 units/mL in po dosed CD-1 mouse serum after 18 to 20 hrs by vesicular stomatitis virus plaque reduction assay. The note with it: CD-1, Serum, read-out: MED. It counts as functional. In short, it runs like this: (§2)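 Female CD-1 mice (15 g; at least three per dose) received compound dissolved or suspended in sterile distilled water, orally or ip. They were bled 18–20 hr later and sera pooled. Interferon was titrated by plaque reduction in mouse L cells challenged with vesicular stomatitis virus, with an NIAID reference mouse interferon standard. MED was the lowest dose giving ≥32 units/ml. Top doses were 400 mg/kg po and 300 mg/kg ip.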

Data set [7] has as its system Mus musculus. In words: Induction of interferon level >= 32 units/mL in ip dosed CD-1 mouse serum after 18 to 20 hrs by vesicular stomatitis virus plaque reduction assay. It counts as functional. The following applies: CD-1, Serum, read-out: MED. The method, boiled down: as §2
Data set [8] has as its system Mus musculus. In words: Induction of interferon level in CD-1 mouse serum at 200 mg/kg, po after 18 to 20 hrs by vesicular stomatitis virus plaque reduction assay. It counts as functional, organism-based. Further details: dose 200 mg/kg. In short, it runs like this:
as §1

Data set [9] concerns Mus musculus. Nature of the data set: Induction of interferon level in CD-1 mouse serum at 100 mg/kg, po after 18 to 20 hrs by vesicular stomatitis virus plaque reduction assay. Further details: dose 100 mg/kg. It counts as functional, organism-based. In short, it runs like this: as §1
Data set [10] relates to Mus musculus. Nature of the data set: Acute toxicity in CD-1 mouse at 250 mg/kg, ip. It counts as organism-based. Further details: dose 250 mg/kg, route intraperitoneal. The following applies: in vivo.
The subject of data set [11] is Mus musculus. In words: Acute toxicity in CD-1 mouse at 1600 mg/kg, po. It counts as organism-based. Also on record: dose 1600 mg/kg, route oral. The following applies: in vivo.
The test system of data set [12] is Mus musculus. Nature of the data set: Induction of interferon level in CD-1 mouse serum at 17 mg/kg, ip after 18 to 20 hrs by vesicular stomatitis virus plaque reduction assay. It counts as functional, organism-based. Further details: dose 17 mg/kg. The method, boiled down:
as §1

Data set [13] deals with Mus musculus. Nature of the data set: Toxicity in CD-1 mouse at 400 mg/kg, po. It counts as organism-based. Also on record: dose 400 mg/kg, route oral. The note with it: in vivo.
Data set [14] relates to Mus musculus. Nature of the data set: Induction of interferon level in CD-1 mouse serum at 9 mg/kg, ip after 18 to 20 hrs by vesicular stomatitis virus plaque reduction assay. It counts as functional, organism-based. Also on record: dose 9 mg/kg. The method, boiled down: as §1
Data set [15] relates to Mus musculus. Nature of the data set: Induction of interferon level in CD-1 mouse serum at 300 mg/kg, ip after 18 to 20 hrs by vesicular stomatitis virus plaque reduction assay. It counts as functional, organism-based. Also on record: dose 300 mg/kg. In short, it runs like this: as §1

For the molecule `Cc1nn(CCCN(C)C)c2nc3ccccc3c(NCCCN(C)C)c12.Cl`, the result in data set [1] and in data set [3] was inactive. Besides, in data set [2], the Activity entry is “Toxic”.

Regarding `Cc1nn(C(C)C)c2nc3ccccc3c(NCCCN(C)C)c12.Cl`, the Activity result in [2] was “Toxic”. In addition, the result in [4] was inactive.

As for `Cc1ccc2c(NCCCN(C)C)c3c(C)nn(C)c3nc2c1.Cl`, the result in data set [1] was inactive. In addition, the Activity result in data set [5] is “Toxic”. Besides, the minimal effective dose in data set [6] and in [7] was 50 mg/kg throughout.

Regarding `Cc1nn(C)c2nc3ccccc3c(SCCCN(C)C)c12.Cl`, the Activity result in data set [2] was “Toxic”. The result in data set [8] and in data set [4] was inactive.

As for `Cc1nn(C)c2nc3ccccc3c(NCCCNC34CC5CC(CC(C5)C3)C4)c12.Cl`, in data set [2], the Activity entry is reported as “Toxic”. For the same molecule, the result in data set [9] was inactive.

For `Cc1nn(C)c2nc3ccccc3c(NCCCN(C)C)c12.Cl`, the Activity entry in [10] and in [11] was “Toxic” throughout. The minimal effective dose in data set [6] came to 200 mg/kg; in data set [7] it was 100 mg/kg.

Regarding `Cc1nn(CCCN(C)C)c2nc3ccccc3c(Cl)c12.Cl`, the result in data set [12] was inactive. The Activity result in [2] is recorded as “Toxic”.

For the molecule `COc1cc2nc3c(c(C)nn3C)c(NCCCN(C)C)c2c(OC)c1OC.Cl`, the outcome in data set [8] was inactive. Moreover, in [13], the Activity entry is “Toxic”.

Consider `Cc1cccc2nc3c(c(C)nn3C)c(NCCCN(C)C)c12.Cl`, for which the result in data set [1] and in [3] was inactive. Moreover, in data set [2], the Activity entry is listed as “Toxic”.

Take `Cc1nn(C)c2nc3ccccc3c(N3CCC(CCN(C)C)CC3)c12.Cl`: the Activity entry in data set [2] is given as “Toxic”. In data set [4], the result was inactive.

In the case of `Cc1nn(C)c2nc3ccccc3c(NC3CC3)c12.Cl`, in data set [2], the Activity entry is given as “Toxic”. The result in data set [9] was inactive.

In the case of `Cc1nn(C)c2nc3ccccc3c(NCCc3ccncc3)c12.Cl`, the outcome in data set [12] and in data set [14] was inactive. Moreover, the Activity result in data set [2] is “Toxic”.

Regarding `COc1ccc(Cl)c2c(NCCCN(C)C)c3c(C)nn(C)c3nc12.Cl`, the result in data set [9] was inactive. Besides, the Activity entry in data set [13] was “Toxic”.

Take `Cc1nn(CCNCCCN(C)C)c2nc3ccccc3c(NCCCN(C)C)c12.Cl`: in data set [2], the Activity entry is “Toxic”. The result in data set [14] was inactive.

With `Cc1nn(C)c2nc3ccccc3c(OCCCN(C)C)c12.Cl`, the Activity entry in data set [2] is given as “Toxic”. Besides, the outcome in data set [4] was inactive.

As to `Cc1nn(C)c2nc3ccccc3c(NCCc3ccccn3)c12.Cl`, the Activity entry in [2] is recorded as “Toxic”. For the same molecule, in [4], the result was inactive.

Consider `CCOC(=O)c1cnc2c(c(C)nn2C)c1NCCCN(C)C`, for which the outcome in [9] was inactive.

`Cc1nn(C)c2nc3c(c(NCCCN(C)C)c12)CCCC3`: the outcome in [1] and in [3] was inactive.

For `CCn1nc(C)c2c(NCCCN(C)C)c3ccccc3nc21.Cl`, the result in data set [1], in data set [15] and in data set [3] was inactive. Also, in [2], the Activity entry is reported as “Toxic”.
